Test results published in ChEMBL document CHEMBL1629488, “Synthesis and biological evaluation of 2-(3',4',5'-trimethoxybenzoyl)-3-aryl/arylaminobenzo[b]thiophene derivatives as a novel class of antiproliferative agents” (Eur J Med Chem, 2010).
The source made the active and inactive calls. The rule behind the calls is not given here.

Key:
HeLa [1] = assay: Induction of apoptosis in human HeLa cells assessed as early apoptotic cells at 1.25 uM after 24 hrs using FITC-conjugated annexin V and propidium iodide staining by flow cytometry assay (RVb = 1.5 %); type: functional
HeLa [2] = assay: Induction of apoptosis in human HeLa cells assessed as late apoptotic cells at 5 uM after 24 hrs using FITC-conjugated annexin V and propidium iodide staining by flow cytometry assay (RVb = 1.9 %); type: functional
HeLa [3] = assay: Induction of apoptosis in human HeLa cells assessed as viable cells at 0.62 uM after 24 hrs using FITC-conjugated annexin V and propidium iodide staining by flow cytometry assay (RVb = 94.7 %); type: functional; conditions: read-out: Activity
HeLa [4] = assay: Cell cycle arrest in human HeLa cells assessed as hypodiploid peak at sub-G1 phase at 0.312 to 5 uM uM after 48 hrs using propidium iodide staining by flow cytometry; type: functional, cell-based
In short: (§1)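 Exponentially growing cells (5 × 10^5) exposed to graded compound levels, 0.312 to 5 μM, for 24 or 48 h; collected, fixed in ice-cold 70% ethanol, treated with lysis buffer containing RNase A and 0.1% Triton X-100, stained with propidium iodide; DNA content read by flow cytometry. Mean ± SEM of two independent experiments.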

HeLa [5] = assay: Induction of apoptosis in human HeLa cells assessed as loss of mitochondrial membrane potential at 0.625 to 2.5 uM using Rho123 staining by flow cytometry; type: functional, cell-based; conditions: TDE = time-dependent effect
In short: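 After 24 or 48 h exposure, HeLa cells were pelleted, resuspended in HBSS with 0.1 μM rhodamine 123, held 20 min at 37 °C, spun and resuspended in HBSS; fluorescence read by flow cytometry. Mean ± S.E.M. of 3 independent experiments.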

HL-60 = assay: Antiproliferative activity against human HL60 cells after 72 hrs by MTT assay; type: functional, cell-based; conditions: HL-60, 72 h
HeLa [6] = assay: Cell cycle arrest in human HeLa cells assessed as accumulation at G2/M phase at 1.25 uM after 24 hrs using propidium iodide staining by flow cytometry relative to control; type: functional; in short: as §1
A549 = assay: Antiproliferative activity against human A549 cells after 72 hrs by MTT assay; type: functional, cell-based; conditions: A549, 72 h
In short: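 A549 and HeLa cells grown in DMEM with 10% FBS and penicillin/streptomycin. Plated at 8 × 10^3 cells/well and held 18 h at 37 °C in 5% CO2. Medium replaced with compound in complete medium at varied concentrations for 72 h at 37 °C, then MTT read.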

Jurkat = assay: Cell cycle arrest in human Jurkat cells assessed as accumulation at S phase at 1.25 uM after 24 hrs using propidium iodide staining by flow cytometry relative to control; type: functional; in short: as §1
HeLa [7] = assay: Cell cycle arrest in human HeLa cells assessed as reduction of cells at G1 phase at 1.25 uM after 24 hrs using propidium iodide staining by flow cytometry; type: functional, cell-based; in short: as §1
HeLa [8] = assay: Induction of apoptosis in human HeLa cells assessed as early apoptotic cells at 0.62 uM after 24 hrs using FITC-conjugated annexin V and propidium iodide staining by flow cytometry assay (RVb = 1.5 %); type: functional
HeLa [9] = assay: Induction of apoptosis in human HeLa cells assessed as necrotic cells at 0.62 uM after 24 hrs using FITC-conjugated annexin V and propidium iodide staining by flow cytometry assay (RVb = 1.9 %); type: functional
HeLa [10] = assay: Induction of apoptosis in human HeLa cells assessed as caspase-3-mediated cleavage of PARP at 0.625 to 2.5 uM; type: functional, cell-based; conditions: TDE = time-dependent effect
In short: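 Treated cells washed twice in ice-cold PBS, lysed 30 min on ice, lysate cleared at 15000×g, 4 °C, 10 min; protein by BCA. 20 μg per lane on SDS-PAGE (7.5–15%), PVDF transfer, overnight block at 4 °C; primary antibodies 2 h at room temperature, peroxidase secondaries 60 min, ECL detection; β-actin loading control.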

In the case of `CCOc1ccc(Nc2c(C(=O)c3cc(OC)c(OC)c(OC)c3)sc3ccccc23)cc1`, the Activity (HeLa [1]) is reported as 6.8%, the Activity (HeLa [2]) is reported as 25.4% and the viability at 0.62 µM (HeLa [3]) is reported as 64.9%. For the same compound, the Activity (HeLa [4]) was “Active”, the Activity (HeLa [5]) was “tde” and the IC50 (HL-60) was 500 nM. It also gave an Activity (HeLa [6]) of 85%, an IC50 (A549) of 1400 nM and an Activity (Jurkat) of 18%. For the same compound, the Activity (HeLa [7]) was “Active”, the Activity (HeLa [8]) was 5.2% and the Activity (HeLa [9]) was 15.5%. The Activity (HeLa [10]) was “tde”.
